# Bioassay records (PubChem)
# Rows were chosen to be rich in hits. Some 3.8% of all compounds tested hit in one or more screens of this group.
# KCNQ1 block = blocks the human KCNQ1 potassium channel | P51787 | CHO-K1 KCNQ1, FluxOR thallium flux fluorescence; active compounds read high | B-score at 10 µM | 1.3% of 310,000 active | AID 2642;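 active means compounds whose thallium flux B-score, printed positive for inhibition, exceeds three library SD while starting fluorescence stays within three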;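 further: channel opened by potassium depolarization with thallium stimulus after 20 min compound exposure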
# Target sequence (P51787 whole entry, looked up): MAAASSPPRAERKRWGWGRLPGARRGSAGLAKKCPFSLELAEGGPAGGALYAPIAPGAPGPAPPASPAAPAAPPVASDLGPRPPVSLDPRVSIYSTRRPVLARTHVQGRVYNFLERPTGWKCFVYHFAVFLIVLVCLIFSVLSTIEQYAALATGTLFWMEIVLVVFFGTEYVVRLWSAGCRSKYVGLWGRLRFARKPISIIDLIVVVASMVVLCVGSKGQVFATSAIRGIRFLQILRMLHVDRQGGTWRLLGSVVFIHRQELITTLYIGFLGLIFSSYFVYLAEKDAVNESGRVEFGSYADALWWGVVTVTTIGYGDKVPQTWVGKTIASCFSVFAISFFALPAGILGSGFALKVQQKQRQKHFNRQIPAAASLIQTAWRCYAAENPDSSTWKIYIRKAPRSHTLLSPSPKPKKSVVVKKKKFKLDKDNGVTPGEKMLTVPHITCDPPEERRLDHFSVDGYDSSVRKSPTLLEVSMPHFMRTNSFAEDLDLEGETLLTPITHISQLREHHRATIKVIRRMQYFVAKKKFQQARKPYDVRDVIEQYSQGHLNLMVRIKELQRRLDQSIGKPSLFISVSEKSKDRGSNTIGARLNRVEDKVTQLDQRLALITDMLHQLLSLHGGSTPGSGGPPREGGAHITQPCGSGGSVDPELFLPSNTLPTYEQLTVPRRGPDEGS
# KCNQ1 act = potentiators or activators of human KCNQ1 potassium channel. 0.35% of 310,000 active. CHO-K1 KCNQ1, thallium flux FluxOR fluorescence; active compounds read high. B-score at 10 µM. AID 2648;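 active means fluorescence ratio B-score, a plate-corrected score, at least three library SD, with initial intensity B-score within 5 SD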
#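 Schedule – 37 °C overnight plating, 90-min dark dye load, 20-min compound pretreatment · System – stable KCNQ1 CHO-K1 line · Probe or stimulus – thallium- and potassium-containing depolarizing buffer · Measured by – kinetic FluxOR fluorescence, 10 s baseline plus 110 s post-stimulus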
# KCNK9 inh = blocks the human KCNK9 two-pore domain potassium channel | Q9NPC2 | HEK293 KCNK9, FluxOR thallium flux fluorescence; active compounds read low | B-score at 10 µM | 1.2% of 310,000 active | AID 488922;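 active means ratio B-score over 3 SD below the library mean, with starting fluorescence within 5 SD of its mean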;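 further: negative B-score means less thallium flux so channel inhibition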
# hERG rescue = compounds protecting human hERG from proarrhythmic drug block. Q12809. CHO-hERG, FluxOR thallium flux, dofetilide IC70 present. activation (rescue from dofetilide block), less the hit threshold, % at 10 µM. 0.51% of 310,000 active. AID 1511;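 active means activation above the mean of controls blocked by dofetilide plus 5 SD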;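 further: thallium influx through hERG after potassium depolarization seen as dye fluorescence rise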
# Kir21 block = Kir2.1 (mouse) channel inhibition | HEK293-Kir2.1, FluxOR thallium flux fluorescence; active compounds read low | 0.85% of 310,000 active | AID 1672 | P35561 | B-score at 10 µM;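 active means fluorescence ratio B-score at or below minus 3 SD of library scores, with starting-brightness B-score within 2 SD, cut at about -4.2 in these data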;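 further: channel flux triggered by added potassium and thallium sulfate stimulus; B-score of peak minus minimum fluorescence over baseline after thallium stimulus; more negative B-score means stronger Kir2.1 block with less thallium influx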
# KCNK3 inh = human KCNK3 channel inhibition, primary screen. O14649. CHO-KCNK3 thallium flux, FluxOR fluorescence; active compounds read low. B-score at 10 µM. 0.84% of 340,000 active;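 active means B-score under library mean minus 4 SD, starting fluorescence ratio at most library mean plus 5 SD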;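 further: more negative B-score means stronger inhibition of thallium flux through KCNK3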
# KCNK9 inh conf = confirmation of human KCNK9 potassium channel inhibitors; shares compounds with KCNK9 inh; HEK293 KCNK9 cells, FluxOR thallium flux fluorescence; inhibition, % at 10 µM; 43% of 4,900 active; AID 492992;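 active means thallium signal inhibited by more than 5 SD of the compound-free buffer control wells, on both duplicate plates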;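 further: 0% = assay buffer control wells without compound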
# Kir2-1 spec = tests whether KCNK9 modulators also affect mouse Kir2.1 | 4% of 4,900 active | shares compounds with KCNK9 inh | inhibition, % at 10 µM | Kir2.1 cells, FluxOR thallium flux fluorescence;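 active means thallium signal drop more than 5 SD beyond the mean of the no-compound control wells, seen in both duplicate plates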;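 further: signal is fluorescence rise after thallium addition divided by baseline fluorescence; plate controls were assay buffer only for no effect and full block by chlorpromazine control for full effect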
# HEK293 Tl ctr = non-induced cell nonspecific activity of KCNK9 modulators; shares compounds with KCNK9 inh; non-induced KCNK9-HEK293, FluxOR thallium flux; inhibition, % at 10 µM; 40% of 4,900 active;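 active means thallium signal drop beyond 5 SD of the untreated control mean, on both duplicate plates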;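 further: plate controls were buffer only IC0 wells for no effect and SID17386958 at its maximal inhibitory level for full effect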
# Numbers without * were called inactive; i = inactive; / = no result given.
SMILES,KCNQ1 block,KCNQ1 act,KCNK9 inh,hERG rescue,Kir21 block,KCNK3 inh,KCNK9 inh conf,Kir2-1 spec,HEK293 Tl ctr
Cc1cc(OCC(=O)Nc2ccccc2N2CCCCC2)ccc1C(C)C,i,i,i,-10.4,-1.19,i,/,/,/
O=C(CCCN1C(=O)/C(=C\c2ccccc2)SC1=S)Nc1cccc(C(=O)O)c1,i,i,i,-5.8,1.95,i,/,/,/
CN1CCN(C(=O)c2cc(COc3c(F)cccc3F)on2)CC1c1ccccc1 (centres undefined),i,i,i,-7.6,-0.52,i,i,i,i
Cc1cc(Cl)ccc1C(=O)C1CCCN(C(=O)c2cc(C(C)C)no2)C1 (centres undefined),i,i,i,-15.0,-0.61,i,i,i,i
CSc1ccccc1NC(=O)CSCc1ccc(C)cc1,i,i,i,-7.7,-5.07*,i,i,i,i
CCc1noc(C)c1C(=O)Nc1ccc(C(F)(F)F)cc1,i,i,i,-4.1,0.6,i,/,/,/
O=C1CC(=O)N(CCc2ccccc2)C(=O)N1CCc1ccccc1,i,i,i,-12.2,1.44,i,i,i,i
O=C(N/N=C/c1ccccc1OCC(=O)N1CCCC1)C(=O)Nc1ccccc1F,i,i,i,-9.3,1.29,i,/,/,/
CC(/C=C1\SC(=S)N(NS(=O)(=O)c2ccc(C)cc2)C1=O)=C\c1ccccc1,i,39*,i,2.1,1.49,i,i,i,i
CCOc1ccccc1N1CCN(C(=O)c2cc3c(C)cc(C)cc3[nH]2)CC1,i,i,-8.29*,-6.2,-1.06,i,i,i,i
O=C(NCc1ccccc1)C1=C[C@H](c2ccc3c(c2)OCO3)C[C@H](OCCCCO)O1,i,i,i,-9.3,0,i,i,i,i
O=C(CNC(=O)c1ccccc1)OCCOc1cccc(Cl)c1,i,i,i,-15.6,0.52,i,/,/,/
COc1cc(/C=C2\SC(=S)N(CCC(=O)Nc3ccccn3)C2=O)cc(OC)c1OC,i,i,-8.26*,-11.7,0.01,i,i,i,i
Cc1cccc(NC(=S)NC(=O)c2ccc(-c3ccccc3)cc2)n1,i,i,-11.4*,-9.8,-0.18,i,i,i,i
O=C(O)c1cnc(-c2ccccc2)nc1Sc1ccc(Cl)cc1Cl,i,i,i,-2.9,1.61,i,i,i,i
CN(CC(=O)Nc1ccccc1C(F)(F)F)C(=O)Cc1ccc(S(=O)(=O)N2CCOCC2)s1,i,i,i,-14.5,0.09,i,/,/,/
O=[N+]([O-])c1ccc(S(=O)(=O)Nc2ccc3c(c2)OCCO3)cc1,i,i,-8.11*,-10.2,-0.25,i,i,i,i
CC1(C)CC(=O)c2c(O)cc(OCc3ccc(Br)cc3)cc2O1,i,i,-8.4*,-12.1,-1.99,i,73.0%*,i,41.5%*
Cc1ccc(C)n1-n1cnc2sc(-c3ccccc3)cc2c1=O,i,i,-14.1*,-8.1,-2.35,i,44.0%*,i,26.0%*
CN(Cc1ccco1)S(=O)(=O)c1csc(C(N)=O)c1,i,i,i,-2.8,0.03,i,/,/,/
COc1ccccc1N1CCN(C(=O)c2oc3cc(C)cc(C)c3c2C)CC1,i,i,i,-12.8,1.67,i,i,i,i
O=C(NCc1ccccc1)C(=O)NCC1CCCN1S(=O)(=O)c1cccs1 (centres undefined),i,i,i,-15.5,0.26,i,/,/,/
O=C(NS(=O)(=O)Oc1cccc(Cl)c1Cl)OC[C@@H]1CCCN2CCCCC12 (some centres undefined),i,i,i,-14.1,0.44,i,/,/,/
